From ChEMBL document CHEMBL1121416, “Synthesis of potential inhibitors of hypoxanthine-guanine phosphoribosyltransferase for testing as antiprotozoal agents. 1. 7-Substituted 6-oxopurines” (J Med Chem, 1980)

Tests used:
[1] = system: Plasmodium berghei; assay: Activity against Plasmodium berghei in mice (Mus musculus); assay type: functional, organism-based
Outline: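 Mice infected with P. berghei; survival time (life span) of treated mice was the read-out.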

[2] = biological target: T1, Hypoxanthine-guanine phosphoribosyltransferase (Homo sapiens) (UniProt P00492); assay: Ability to inhibit hypoxanthine-guanine phosphoribosyltransferase in crude extracts of H.Ep.-2 cells.
T1 sequence (whole entry): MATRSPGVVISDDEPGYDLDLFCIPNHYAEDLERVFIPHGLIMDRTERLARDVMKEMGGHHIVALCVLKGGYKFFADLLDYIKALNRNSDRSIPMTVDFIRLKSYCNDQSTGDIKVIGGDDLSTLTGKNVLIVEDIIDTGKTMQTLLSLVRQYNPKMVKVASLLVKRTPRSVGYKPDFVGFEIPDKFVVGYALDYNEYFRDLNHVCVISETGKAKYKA
Also: test concentration or dose not given here.

Compound	Activity [1]	Activity [2]
Nc1nc(O)c2c(ncn2CC(O)CNC(=O)CBr)n1 (stereo not drawn)	Not significant	No inhibition
Nc1cccc(Cn2cnc3nc(N)nc(O)c32)c1	Not significant	No inhibition
[N-]=[N+]=NCCn1cnc2nc(N)nc(O)c21	Not significant	No inhibition
Nc1nc(O)c2c(n1)nc(Cl)n2CCCl	Not significant	No inhibition
NCCn1cnc2nc(N)nc(O)c21	Not significant	No inhibition
O=C(Nc1ccc(Cn2cnc3ncnc(O)c32)cc1)c1ccc(S(=O)(=O)F)cc1	Not significant	No inhibition
OCCn1cnc2ncnc(O)c21	Not significant	No inhibition
[N-]=[N+]=NCC(O)Cn1cnc2nc(N)nc(O)c21 (stereo not drawn)	Not significant	No inhibition
Nc1nc(O)c2c(ncn2Cc2ccc(NC(=O)c3ccc(S(=O)(=O)F)cc3)cc2)n1	Not significant	No inhibition
Nc1nc(O)c2c(ncn2Cc2ccc(NC(=O)c3ccc(Cl)cc3)cc2)n1	Not significant	No inhibition
Nc1ccc(Cn2cnc3nc(N)nc(O)c32)cc1	Not significant	No inhibition
Nc1nc(O)c2c(ncn2CCCS(=O)(=O)O)n1	Not significant	No inhibition
Nc1nc(O)c2c(ncn2Cc2ccc([N+](=O)[O-])cc2)n1	Not significant	No inhibition
Nc1nc(O)c2c(ncn2Cc2cccc(NC(=O)c3ccc(S(=O)(=O)F)cc3)c2)n1	Not significant	No inhibition
Nc1nc(O)c2c(ncn2CCNC(=O)c2cccc(S(=O)(=O)F)c2)n1	Not significant	No inhibition
O=[N+]([O-])c1ccc(Cn2cnc3ncnc(O)c32)cc1	Not significant	No inhibition
O=C(CBr)Nc1ccc(Cn2cnc3ncnc(O)c32)cc1	Not significant	No inhibition
Nc1nc(O)c2c(ncn2CC(O)CN2C(=O)c3ccccc3C2=O)n1 (stereo not drawn)	Not significant	No inhibition
Nc1nc(O)c2c(ncn2Cc2cccc(NC(=O)c3cccc(S(=O)(=O)F)c3)c2)n1	Not significant	No inhibition
Nc1nc(O)c2c(ncn2CC=O)n1	Not significant	No inhibition
Nc1nc(O)c2c(ncn2CC(O)CO)n1 (stereo not drawn)	Not significant	No inhibition
Oc1ncnc2ncn(CC(O)CCl)c12 (stereo not drawn)	Not significant	No inhibition
CC(=O)OC[C@H]1O[C@@H](N2C=NC3C(=O)N=C(N)N=C32)[C@H](OC(C)=O)[C@@H]1OC(C)=O (stereo partly drawn)	Not significant	No inhibition
Nc1nc(O)c2c(ncn2Cc2ccc(NC(=O)c3cccc(S(=O)(=O)F)c3)cc2)n1	Not significant	No inhibition
Nc1nc(O)c2c(ncn2CC(O)CNC(=O)c2ccc(Cl)cc2)n1 (stereo not drawn)	Not significant	No inhibition

Compound	Activity [1]	Activity [2]
Nc1nc(O)c2c(ncn2CCNC(=O)CBr)n1	Not significant	No inhibition
O=C(Nc1ccc(Cn2cnc3ncnc(O)c32)cc1)c1ccc(Cl)cc1	Not significant	No inhibition
Nc1nc(O)c2c(ncn2CCCl)n1	Not significant	No inhibition
Nc1nc(O)c2c(ncn2CC(O)CNC(=O)c2ccc(S(=O)(=O)F)cc2)n1 (stereo not drawn)	Not significant	No inhibition
Nc1nc(O)c2c(ncn2CC(O)CCl)n1 (stereo not drawn)	Not significant	No inhibition
Nc1nc(O)c2c(ncn2CCO)n1	Not significant	No inhibition
Nc1cccc(Cn2cnc3ncnc(O)c32)c1	Not significant	No inhibition
Nc1nc(O)c2c(ncn2Cc2cccc([N+](=O)[O-])c2)n1	Not significant	No inhibition
NCC(O)Cn1cnc2nc(N)nc(O)c21 (stereo not drawn)	Not significant	No inhibition
CCOC(=O)/C=C/Cn1cnc2nc(N)nc(O)c21	Not significant	No inhibition
Nc1nc(O)c2c(ncn2CCNC(=O)c2ccc(S(=O)(=O)F)cc2)n1	Not significant	No inhibition
CC(=O)OCC1OC([n+]2cn(CCO)c3c(O)nc(N)nc32)C(OC(C)=O)C1OC(C)=O (stereo not drawn)	Not significant	No inhibition
OCC(O)Cn1cnc2ncnc(O)c21 (stereo not drawn)	Not significant	No inhibition
O=C1c2ccccc2C(=O)N1CC(O)Cn1cnc2ncnc(O)c21 (stereo not drawn)	Not significant	No inhibition
Nc1nc(O)c2c(ncn2CCNC(=O)c2ccc(Cl)cc2)n1	Not significant	No inhibition
O=C(Nc1ccc(Cn2cnc3ncnc(O)c32)cc1)c1cccc(S(=O)(=O)F)c1	Not significant	No inhibition
Nc1nc(O)c2c(ncn2CC(O)CNC(=O)c2cccc(S(=O)(=O)F)c2)n1 (stereo not drawn)	Not significant	No inhibition
Nc1nc(O)c2c(n1)[n+](C1O[C@H](CO)[C@@H](O)[C@H]1O)cn2CCO (stereo partly drawn)	Not significant	No inhibition
O=[N+]([O-])c1cccc(Cn2cnc3ncnc(O)c32)c1	Not significant	No inhibition
Nc1nc(O)c2c(ncn2Cc2cccc(NC(=O)c3ccc(Cl)cc3)c2)n1	Not significant	No inhibition
Nc1ccc(Cn2cnc3ncnc(O)c32)cc1	Not significant	No inhibition
Nc1nc2c(ncn2[C@@H]2O[C@H](CO)[C@@H](O)[C@H]2O)c(=O)[nH]1	Not significant	No inhibition
Nc1nc(O)c2c(ncn2Cc2cccc(NC(=O)CBr)c2)n1	Not significant	No inhibition
Nc1nc(O)c2c(ncn2Cc2ccc(NC(=O)CBr)cc2)n1	Not significant	No inhibition
